ChEMBL document CHEMBL1143376, “Synthesis and biological evaluation of extraordinarily potent C-10 carba artemisinin dimers against P. falciparum malaria parasites and HL-60 cancer cells” (Bioorg Med Chem, 2009)

Tests used:
Plasmodium falciparum [1] = test: Antimalarial activity against chloroquine-sensitive Plasmodium falciparum 3D7 by [3H]hypoxanthine uptake; format: functional, organism-based
HL-60 = test: Anticancer activity against human HL60 cells by MTT assay; format: functional, cell-based
In short: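 HL-60 cells grown in RPMI-1640 with 10% v/v FBS and 1% v/v L-glutamine, 37 °C, 5% CO2, kept below 1 × 10⁶ cells/mL, passages 5–15. Seeded at 2.5 × 10⁴/well in triplicate and exposed for 72 h to […]. DMSO final below 0.5% v/v. Read by MTT (4 h) then SDS/DMF lysis (4 h), A570/590, as % of vehicle. IC50 taken from inhibition curves; experiments repeated at least three times.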

Plasmodium falciparum [2] = test: Antimalarial activity against chloroquine-resistant Plasmodium falciparum K1 by [3H]hypoxanthine uptake; format: functional, organism-based
PBMC = test: Toxicity in PBMC at 250 uM; format: cell-based
[3] = Therapeutic index, ratio of IC50 for human HL60 cells to IC50 for Plasmodium falciparum; format: cell-based, HL-60; conditions: read-out: TI

| Structure (SMILES) | IC50 (Plasmodium falciparum [1]) | IC50 (HL-60) | IC50 (Plasmodium falciparum [2]) | Activity (PBMC) | selectivity ratio [3] |
| --- | --- | --- | --- | --- | --- |
| COP(=O)(OC[C@H]1O[C@@H]2O[C@@]3(C)CC[C@H]4[C@H](C)CC[C@@H]([C@@H]1C)[C@@]24OO3)OC[C@H]1O[C@@H]2O[C@@]3(C)CC[C@H]4[C@H](C)CC[C@@H]([C@@H]1C)[C@@]24OO3 | 4.8 nM | 770 nM | – | – | – |
| C[C@H]1[C@@H](CCOP(=O)(OCC[C@H]2O[C@@H]3OC4(C)CC[C@H]5[C@H](C)CC[C@@H]([C@H]2C)[C@@]35OO4)Oc2ccccc2)O[C@@H]2OC3(C)CC[C@H]4[C@H](C)CC[C@@H]1[C@@]24OO3 (single isomer, unassigned) | – | 270 nM | 0.5 nM | Non-toxic | > 500 |
| COc1cccc2c1C(=O)c1c(O)c3c(c(O)c1C2=O)C[C@@](O)(C(=O)CO)C[C@@H]3O[C@H]1C[C@H](N)[C@H](O)[C@H](C)O1 [DOXORUBICIN] | – | 18 nM | – | – | – |
| C[C@@H]1[C@@H](COP(=O)(OC[C@H]2O[C@@H]3O[C@@]4(C)CC[C@H]5[C@H](C)CC[C@@H]([C@@H]2C)[C@@]35OO4)Oc2ccccc2)O[C@@H]2O[C@@]3(C)CC[C@H]4[C@H](C)CC[C@@H]1[C@@]24OO3 | 6 nM | 1040 nM | – | – | – |
| COP(=O)(OCCC[C@H]1O[C@@H]2O[C@@]3(C)CC[C@H]4[C@H](C)CC[C@@H]([C@H]1C)[C@@]24OO3)OCCC[C@H]1O[C@@H]2O[C@@]3(C)CC[C@H]4[C@H](C)CC[C@@H]([C@H]1C)[C@@]24OO3 | 4.8 nM | 50 nM | – | – | – |
| C[C@H]1[C@@H](CCNC(=O)NCC[C@H]2O[C@@H]3O[C@@]4(C)CC[C@H]5[C@H](C)CC[C@@H]([C@H]2C)[C@@]35OO4)O[C@@H]2O[C@@]3(C)CC[C@H]4[C@H](C)CC[C@@H]1[C@@]24OO3 | > 60 nM | > 100000 nM | – | – | – |
| C[C@H]1[C@@H](CCOC(=O)OCC[C@H]2O[C@@H]3O[C@@]4(C)CC[C@H]5[C@H](C)CC[C@@H]([C@H]2C)[C@@]35OO4)O[C@@H]2O[C@@]3(C)CC[C@H]4[C@H](C)CC[C@@H]1[C@@]24OO3 | 4.6 nM | > 100000 nM | – | – | – |
| C[C@H]1[C@@H](CCN2CCC(C3CCN(CC[C@H]4O[C@@H]5O[C@@]6(C)CC[C@H]7[C@H](C)CC[C@@H]([C@H]4C)[C@@]57OO6)CC3)CC2)O[C@@H]2O[C@@]3(C)CC[C@H]4[C@H](C)CC[C@@H]1[C@@]24OO3 | 0.46 nM | 400 nM | – | – | – |
| CO[C@H]1O[C@@H]2O[C@@]3(C)CC[C@H]4[C@H](C)CC[C@@H]([C@H]1C)[C@@]24OO3 [ARTEMETHER] | 2.11 nM | – | 3.53 nM | – | – |
| C[C@H]1[C@@H](CCNC(=O)C[C@H]2O[C@@H]3O[C@@]4(C)CC[C@H]5[C@H](C)CC[C@@H]([C@H]2C)[C@@]35OO4)O[C@@H]2O[C@@]3(C)CC[C@H]4[C@H](C)CC[C@@H]1[C@@]24OO3 | 0.03 nM | 100 nM | – | – | – |
| C[C@@H]1CC[C@H]2[C@@H](C)C(=O)O[C@@H]3O[C@@]4(C)CC[C@@H]1[C@]32OO4 [ARTEMISININ] | 12.3 nM | – | – | – | – |
| C[C@H]1[C@@H](O)O[C@@H]2O[C@@]3(C)CC[C@H]4[C@H](C)CC[C@@H]1[C@@]24OO3 [ARTENIMOL] | – | 2410 nM | – | – | – |
| C[C@H]1[C@@H](CCCOP(=O)(OCCC[C@H]2O[C@@H]3O[C@@]4(C)CC[C@H]5[C@H](C)CC[C@@H]([C@H]2C)[C@@]35OO4)Oc2ccccc2)O[C@@H]2O[C@@]3(C)CC[C@H]4[C@H](C)CC[C@@H]1[C@@]24OO3 | 0.21 nM | 250 nM | – | – | – |
| COP(=O)(OCC[C@H]1O[C@@H]2OC3(C)CC[C@H]4[C@H](C)CC[C@@H]([C@H]1C)[C@@]24OO3)OCC[C@H]1O[C@@H]2OC3(C)CC[C@H]4[C@H](C)CC[C@@H]([C@H]1C)[C@@]24OO3 (single isomer, unassigned) | – | 70 nM | 0.2 nM | Non-toxic | > 500 |
